Results on 5 molecules are retold here after PMC3417419 (British Journal of Pharmacology, 2012).

In general, IC50 refers to the point on the concentration scale where inhibition reaches its midpoint.

Structures are written as SMILES. Like-named read-outs stand apart in the source and are kept apart here.

In one assay the test system is rat cortical neurones. The assay can be described thus: NMDA-induced excitotoxicity assay in cortical cultures. The following applies: NMDA 40 µM + glycine […], 1 h, DIV 7–10, assessed at 24 h. Format: cell-based. In short, it runs like this:
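Cortical neurones from E21 Sprague–Dawley rat embryos, grown in Neurobasal-A with B27, 1% rat serum and glutamine; AraC added at DIV 4. Before the assay, cultures moved to glycine-free non-trophic medium (10% MEM in HEPES salt-glucose medium). […] After 24 h, DAPI-stained pyknotic nuclei counted as percentage of total nuclei.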

In the next assay the test system is native NMDA receptors. The assay can be described thus: Whole-cell NMDA-evoked currents in cultured rat cortical neurones. It counts as cell-based. Conditions: for block of NMDA receptor-mediated currents, subset with greatest ifenprodil block: n= 7 cells.
For assay [1], the system named is GluN1/GluN2B NMDA receptors. Conditions: non-competitive antagonist, block 'at most'; no reference given; cited from earlier work.
Assay [2] deals with GluN2A- and GluN2B-containing NMDA receptors. Conditions: cited from earlier work.
Assay [3] concerns the target GluN1/GluN2A NMDA receptors (Rattus norvegicus, UniProt P35439+Q00959). The assay can be described thus: Two-electrode voltage-clamp. Format: cell-based. The following applies: for mean dose ratio (r): two-point glycine curves. A general note: Two-electrode voltage clamp holds a large cell at a set potential and records current.
For assay [4], the target named is GluN1/GluN2B NMDA receptors (Rattus norvegicus, UniProt P35439+Q00960). The assay can be described thus: Two-electrode voltage-clamp. The following applies: for antagonism of glutamate/glycine-evoked responses: TCN 213 10 µM. It counts as cell-based.
Another assay has as its system GluN1 subunit. The following applies: ref Bettini et al. (2010); cited from earlier work.
Assay [5] deals with GluN1/GluN2A and GluN1/GluN2D NMDA receptors. Conditions: ref Chen et al., 2008; cited from earlier work.
[6] abbreviates: TCN 213 30 µM, NMDA 50 µM + glycine 3 µM.

GluN1/GluN2B NMDA receptors (Rattus norvegicus, UniProt P35439+Q00960), sequence (Q00960 27-1482, other chains not shown): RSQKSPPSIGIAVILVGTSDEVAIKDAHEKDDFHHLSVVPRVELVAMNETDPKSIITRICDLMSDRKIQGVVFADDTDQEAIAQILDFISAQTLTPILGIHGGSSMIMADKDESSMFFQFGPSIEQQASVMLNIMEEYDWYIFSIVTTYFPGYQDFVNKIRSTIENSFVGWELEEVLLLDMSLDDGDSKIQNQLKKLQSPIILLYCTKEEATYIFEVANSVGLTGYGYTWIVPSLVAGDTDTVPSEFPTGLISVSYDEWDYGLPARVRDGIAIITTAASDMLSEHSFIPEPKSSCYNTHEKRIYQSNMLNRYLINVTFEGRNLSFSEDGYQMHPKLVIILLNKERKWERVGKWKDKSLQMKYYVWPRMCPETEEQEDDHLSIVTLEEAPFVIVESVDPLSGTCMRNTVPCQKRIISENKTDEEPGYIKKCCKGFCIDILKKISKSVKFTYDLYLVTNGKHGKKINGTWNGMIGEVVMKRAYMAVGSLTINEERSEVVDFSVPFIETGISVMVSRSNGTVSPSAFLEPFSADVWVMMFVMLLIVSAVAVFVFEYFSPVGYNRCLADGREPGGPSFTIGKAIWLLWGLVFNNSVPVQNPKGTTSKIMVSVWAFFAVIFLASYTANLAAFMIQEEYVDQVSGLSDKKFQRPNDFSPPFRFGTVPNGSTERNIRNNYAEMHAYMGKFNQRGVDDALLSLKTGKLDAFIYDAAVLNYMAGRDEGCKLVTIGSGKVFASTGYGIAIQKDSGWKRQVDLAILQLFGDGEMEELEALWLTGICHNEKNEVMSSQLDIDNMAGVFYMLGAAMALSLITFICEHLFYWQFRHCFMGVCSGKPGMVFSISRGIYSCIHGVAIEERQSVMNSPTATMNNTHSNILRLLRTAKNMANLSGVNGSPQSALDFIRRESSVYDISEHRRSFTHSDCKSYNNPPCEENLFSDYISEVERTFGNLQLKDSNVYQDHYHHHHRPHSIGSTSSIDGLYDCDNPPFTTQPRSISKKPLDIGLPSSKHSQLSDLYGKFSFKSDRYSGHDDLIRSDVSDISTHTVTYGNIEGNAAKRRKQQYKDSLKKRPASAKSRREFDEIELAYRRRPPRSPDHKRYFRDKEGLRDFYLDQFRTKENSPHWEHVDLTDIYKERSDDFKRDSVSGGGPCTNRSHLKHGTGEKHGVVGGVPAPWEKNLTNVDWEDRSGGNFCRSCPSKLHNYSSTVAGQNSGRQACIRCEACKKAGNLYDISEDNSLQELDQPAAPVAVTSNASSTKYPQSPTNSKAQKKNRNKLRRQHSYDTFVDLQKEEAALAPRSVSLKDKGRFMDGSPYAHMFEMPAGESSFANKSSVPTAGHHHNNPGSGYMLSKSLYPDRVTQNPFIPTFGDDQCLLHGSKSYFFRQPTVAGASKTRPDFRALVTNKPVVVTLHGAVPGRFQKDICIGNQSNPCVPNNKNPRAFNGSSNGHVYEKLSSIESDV
GluN1/GluN2A NMDA receptors, sequence (Q00959 23-1464, other chains not shown): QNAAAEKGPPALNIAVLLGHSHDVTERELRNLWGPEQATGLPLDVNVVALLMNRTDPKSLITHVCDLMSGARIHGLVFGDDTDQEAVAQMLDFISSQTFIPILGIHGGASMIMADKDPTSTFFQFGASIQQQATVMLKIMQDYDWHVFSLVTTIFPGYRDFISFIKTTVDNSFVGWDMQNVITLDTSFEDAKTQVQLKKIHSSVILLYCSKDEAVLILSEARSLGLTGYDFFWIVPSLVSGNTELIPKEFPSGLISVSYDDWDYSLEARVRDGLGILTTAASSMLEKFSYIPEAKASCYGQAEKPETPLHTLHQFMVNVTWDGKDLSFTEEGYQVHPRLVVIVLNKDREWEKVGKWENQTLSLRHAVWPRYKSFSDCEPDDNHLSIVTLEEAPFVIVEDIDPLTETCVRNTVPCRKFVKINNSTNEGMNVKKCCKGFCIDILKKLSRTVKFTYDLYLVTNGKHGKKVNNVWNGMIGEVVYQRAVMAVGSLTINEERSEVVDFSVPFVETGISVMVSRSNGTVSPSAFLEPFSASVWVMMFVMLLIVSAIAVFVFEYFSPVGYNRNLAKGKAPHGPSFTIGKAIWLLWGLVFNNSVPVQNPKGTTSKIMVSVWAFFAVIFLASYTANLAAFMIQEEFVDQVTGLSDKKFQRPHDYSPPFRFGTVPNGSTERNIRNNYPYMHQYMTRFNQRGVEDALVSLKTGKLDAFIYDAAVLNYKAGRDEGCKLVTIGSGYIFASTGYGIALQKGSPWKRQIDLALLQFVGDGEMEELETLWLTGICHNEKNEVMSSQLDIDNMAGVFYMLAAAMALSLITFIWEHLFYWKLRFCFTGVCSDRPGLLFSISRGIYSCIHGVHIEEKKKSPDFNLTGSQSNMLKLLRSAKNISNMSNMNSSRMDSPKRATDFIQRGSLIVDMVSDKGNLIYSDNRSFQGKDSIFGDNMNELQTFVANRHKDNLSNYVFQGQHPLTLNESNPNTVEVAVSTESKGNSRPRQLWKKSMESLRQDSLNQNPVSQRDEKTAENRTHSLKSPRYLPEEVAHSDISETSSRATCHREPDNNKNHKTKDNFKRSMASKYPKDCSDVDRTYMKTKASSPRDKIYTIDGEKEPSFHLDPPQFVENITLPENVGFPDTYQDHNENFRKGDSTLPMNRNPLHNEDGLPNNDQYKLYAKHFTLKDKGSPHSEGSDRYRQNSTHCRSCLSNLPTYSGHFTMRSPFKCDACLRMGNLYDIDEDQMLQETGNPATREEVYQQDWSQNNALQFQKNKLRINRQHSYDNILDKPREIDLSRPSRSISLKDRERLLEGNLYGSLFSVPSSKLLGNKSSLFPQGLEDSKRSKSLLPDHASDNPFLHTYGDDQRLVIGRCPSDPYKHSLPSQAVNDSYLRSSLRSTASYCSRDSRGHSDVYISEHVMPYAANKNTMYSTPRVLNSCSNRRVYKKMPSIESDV

As to `CC(C(O)c1ccc(O)cc1)N1CCC(Cc2ccccc2)CC1` (centres unmarked) [ifenprodil], in the assay on rat cortical neurones (ifenprodil 3 µM), the “NMDA-induced cell death (pyknotic nuclei) versus NMDA alone” value was “reduced significantly”. For the same molecule, the “reduction of NMDA + glycine evoked current, example cell” value in the assay on native NMDA receptors (ifenprodil 3 µM, 7 DIV pyramidal cell, NMDA 50 µM + glycine […]) is reported as “around 75%”. Moreover, the “average block of NMDA receptor-mediated currents” value in the assay with native NMDA receptors (ifenprodil 3 µM, DIV 7–10, NMDA 50 µM + glycine […], −70 mV) is on record as 72 ± 2%. Also, the “block of NMDA receptor-mediated currents, subset with greatest ifenprodil block” value in the assay on native NMDA receptors (ifenprodil 3 µM, DIV 7–10) was found to be 78 ± 1%. In addition, the “maximal block of current” value in assay [1] is given as 75–80%.
Consider `O=C(Nc1ccccc1)N[C@@H]1C[C@@H](C(=O)O)Nc2cc(Cl)cc(Cl)c21` [L-689 560], for which the “selectivity for GluN2A- over GluN2B-containing NMDA receptors” value in assay [2] (ref Hess et al., 1996) is 5 fold.
Consider `O=C(CSc1nnc(NCc2ccccc2)s1)NCC1CCCCC1` [TCN 213, N-(cyclohexylmethyl)-2-({5-[(phenylmethyl)amino]-1,3,4-thiadiazol-2-yl}thio)acetamide], for which the “mean dose ratio (r)” value in assay [3] (10 µM TCN 213, glutamate 100 µM) was 5.20 ± 0.79; in assay [3] (30 µM TCN 213, glutamate 100 µM), 17.22 ± 1.69. Further, in assay [3] (95% confidence interval 0.94–1.31), the “Schild plot slope, 'free' fit” value amounted to 1.13. Also, the IC50 in assay [3] (Antagonist IC50, [gly]= 0.1 EC50 ([…] glycine) + 100 µM glutamate) was 0.55 ± 0.05 µM; in assay [3] (Antagonist IC50, [gly]= 10 EC50 (15 µM glycine) + 100 µM glutamate), 40 ± 3.5 µM; in assay [3] (Antagonist IC50, [gly]= EC50 ([…] glycine) + 100 µM glutamate), 3.5 ± 0.05 µM; in assay [4], more than 300 µM. For the same molecule, the “block of glutamate/glycine-evoked current” value was “Almost complete block” in assay [3] (TCN 213 10 µM, glutamate 100 µM, glycine 150 nM (0.1 × EC50)) and “substantially less block” in assay [3] (TCN 213 10 µM, glutamate 100 µM, glycine 15 µM (10 × EC50)). Moreover, the “dependence of antagonism on glutamate concentration” value in assay [3] (TCN 213 10 µM, glycine 50 µM, glutamate 0.1, 1, 10 × EC50) is listed as “not dependent on the glutamate concentration”. Besides, in assay [3] (TCN 213 10 µM, glycine […], read from Figure 2A), the “expected block of current for a purely GluN2A-containing population” value is recorded as “around 75%”. For the same molecule, the “mean block of NMDA-evoked current” value in assay [3] (setting [6]) is 78 ± 4%; in assay [4] (setting [6]) it was 2 ± 0.5%. For the same molecule, the “reduction in amplitude of current response, example trace” value in assay [3] (TCN 213 30 µM, NMDA 50 µM + glycine 3 µM, single oocyte) is “approximately 75%”. In addition, the “selectivity GluN1/GluN2A over GluN1/GluN2B” value in assay [3] (from IC50 values at glycine = EC50) is listed as “around 100 fold”. Further, in assay [3] (glutamate 100 µM, glycine 50 µM and above), the “surmountability of antagonism by increasing glycine” value is on record as “surmountable”. For the same molecule, the “concentration predicted to block fully the response” value in assay [3] (glycine 10 times EC50, extrapolation of Figure 2A) is on record as “around 1 mM”. The “average inhibition of NMDA receptor-mediated currents” value in the assay with native NMDA receptors (TCN 213 10 µM, DIV 7–10, NMDA 50 µM + glycine […], −70 mV) amounted to 2 ± 3%. In the assay on native NMDA receptors (TCN 213 10 µM, DIV 7–10), the “block of NMDA receptor-mediated currents, subset with greatest ifenprodil block” value worked out at 4 ± 2%. For the same molecule, the “antagonism of glutamate/glycine-evoked responses” value in assay [4] (50 µM glycine, three glutamate concentrations) is recorded as “no antagonism”; in assay [4] (glycine low (0.1 × EC50)), “only modestly antagonized”. For the same molecule, in assay [4] (TCN 213 30 µM, glycine 1 and 10 times EC50), the inhibition of currents result was “negligible inhibition”. For the same molecule, the “displacement of the GluN1 ligand MDL 105 519” value in the assay with GluN1 subunit is “failed to displace”.
Consider `O=C(O)c1cc(=O)c2c(Cl)cc(Cl)cc2[nH]1` [5,7 DCKA, 5,7 dichlorokynurenic acid], for which the “NMDA-induced cell death (pyknotic nuclei) versus NMDA alone” value in the assay with rat cortical neurones (5,7 DCKA 10 µM) was “reduced significantly”. The half-maximal inhibitory concentration (IC50) in assay [3] (read-out: Antagonist IC50, [gly]= 0.1 EC50 ([…] glycine) + 100 µM glutamate) was 0.13 ± 0.01 µM; in assay [3] (read-out: Antagonist IC50, [gly]= 10 EC50 (15 µM glycine) + 100 µM glutamate), 4.1 ± 0.3 µM; in assay [3] (read-out: Antagonist IC50, [gly]= EC50 ([…] glycine) + 100 µM glutamate) it was 0.42 ± 0.03 µM; in assay [4] (read-out: Antagonist IC50), 0.074 ± 0.01 µM; in assay [4] (read-out: Antagonist IC50, [gly]= 10 EC50), 4.1 ± 0.4 µM; in assay [4] (read-out: Antagonist IC50, [gly]= EC50) it was 0.49 ± 0.01 µM. Further, the “KB values at GluN1/GluN2A versus GluN1/GluN2D (Schild analysis)” value in assay [5] is “indistinguishable”.
As for `[N-]=[N+]=Nc1ccc(CC(=O)NC2CC(C(=O)O)Nc3cc(Cl)cc(Cl)c32)cc1` (centres unmarked) [CGP-61594], in assay [2] (more potent at GluN1/GluN2B, ref Honer et al., 1998), the “potency at GluN1/GluN2B compared with GluN1/GluN2A NMDA receptors” value is 10 fold.
